From ChEMBL document CHEMBL3872225, “Synthesis, binding assays, cytotoxic activity and docking studies of benzimidazole and benzothiophene derivatives with selective affinity for the CB2 cannabinoid receptor” (Eur J Med Chem, 2016)

Target: Cannabinoid receptor 1 (Homo sapiens, UniProt P21554)
Assay: Displacement of [3H]CP-55940 from human recombinant CB1 receptor expressed in HEK293 cell membranes incubated for 1.5 hrs
Conditions: not given
Summary of the method: (§1)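 Membranes from HEK-293 cells overexpressing human CB1 or CB2 incubated with increasing compound concentrations and 0.5 nM [3H]CP-55,940 at 30 °C for 1.5 h. […] Selectivity index is Ki CB1/Ki CB2.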

Cannabinoid receptor 1, sequence (P21554 whole entry): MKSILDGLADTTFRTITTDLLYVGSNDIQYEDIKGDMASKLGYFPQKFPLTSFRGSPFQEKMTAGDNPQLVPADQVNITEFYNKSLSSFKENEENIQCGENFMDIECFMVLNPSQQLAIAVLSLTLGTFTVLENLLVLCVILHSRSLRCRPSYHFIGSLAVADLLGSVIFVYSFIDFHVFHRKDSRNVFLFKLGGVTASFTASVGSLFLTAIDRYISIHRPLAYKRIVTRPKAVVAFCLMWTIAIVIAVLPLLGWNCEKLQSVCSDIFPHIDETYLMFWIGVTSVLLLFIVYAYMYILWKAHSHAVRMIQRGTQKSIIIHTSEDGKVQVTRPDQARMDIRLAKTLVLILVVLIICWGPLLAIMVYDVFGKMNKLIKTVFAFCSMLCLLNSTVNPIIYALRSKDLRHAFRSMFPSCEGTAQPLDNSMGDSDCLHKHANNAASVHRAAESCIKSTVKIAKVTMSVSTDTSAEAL

Row | Structure (SMILES) | IC50 | Ki
1 | O=C(c1cccc2ccccc12)n1c(C2CCCC2)nc2ccccc21 | > 10 µM | > 10 µM
2 | CCc1sc2ccccc2c1C(=O)c1ccc(OC)cc1 | > 10 µM | > 10 µM
3 | COc1ccc(C(=O)c2c(CC(C)C)sc3ccccc23)cc1 | 7.6 µM | 4.6 µM
4 | CCCc1nc2ccccc2n1C(=O)c1ccc(OC)cc1 | > 10 µM | > 10 µM
5 | O=C(c1cccc2ccccc12)n1c(C2CCCCC2)nc2ccccc21 | 4.9 µM | 2.9 µM
6 | COc1ccc(Cn2c(-c3ccc(OC)cc3)nc3ccccc32)cc1 | > 10 µM | > 10 µM

Target: Cannabinoid receptor 1 (CB1) (Homo sapiens, UniProt P21554)
Assay: Displacement of [3H]CP-55940 from human recombinant CB1 receptor expressed in HEK293 cell membranes at 1 uM incubated for 1.5 hrs relative to control
Conditions: probe [3H]CP-55940
Summary of the method: (§2)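 Single-point screen on HEK-293 membranes overexpressing human CB1 or CB2. […] Compounds displacing more than 50% at 1 μM went on to full curves.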

Cannabinoid receptor 1 (CB1), sequence (P21554 whole entry): as above

Row | Structure (SMILES) | inhibition at 1.5 h, 1 µM
7 | O=C(c1cccc2ccccc12)n1c(C2CCCC2)nc2ccccc21 | > 50%
8 | CCc1sc2ccccc2c1C(=O)c1ccc(OC)cc1 | > 50%
9 | COc1ccc(C(=O)c2c(CC(C)C)sc3ccccc23)cc1 | > 50%
10 | CCCc1nc2ccccc2n1C(=O)c1ccc(OC)cc1 | > 50%
11 | O=C(c1cccc2ccccc12)n1c(C2CCCCC2)nc2ccccc21 | > 50%
12 | COc1ccc(Cn2c(-c3ccc(OC)cc3)nc3ccccc32)cc1 | > 50%

Target: T1, Cannabinoid receptor 2 (Homo sapiens, UniProt P34972)
Assay: Displacement of [3H]CP-55940 from human recombinant CB2 receptor expressed in HEK293 cell membranes at 1 uM incubated for 1.5 hrs relative to control
Conditions: not given
Summary of the method: as §2

T1 sequence (P34972 whole entry): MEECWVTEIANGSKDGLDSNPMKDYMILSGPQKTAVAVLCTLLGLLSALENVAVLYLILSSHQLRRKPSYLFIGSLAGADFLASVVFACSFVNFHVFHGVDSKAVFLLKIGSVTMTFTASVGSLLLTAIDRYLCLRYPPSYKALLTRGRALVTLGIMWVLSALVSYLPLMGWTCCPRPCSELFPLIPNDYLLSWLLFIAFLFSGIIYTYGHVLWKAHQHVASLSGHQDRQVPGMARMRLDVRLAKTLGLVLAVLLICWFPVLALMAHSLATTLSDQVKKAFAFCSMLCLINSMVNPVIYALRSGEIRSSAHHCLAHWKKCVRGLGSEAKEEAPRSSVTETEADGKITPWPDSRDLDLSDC

Row | Structure (SMILES) | inhibition
13 | O=C(c1cccc2ccccc12)n1c(C2CCCC2)nc2ccccc21 | > 50%
14 | CCc1sc2ccccc2c1C(=O)c1ccc(OC)cc1 | > 50%
15 | COc1ccc(C(=O)c2c(CC(C)C)sc3ccccc23)cc1 | > 50%
16 | CCCc1nc2ccccc2n1C(=O)c1ccc(OC)cc1 | > 50%
17 | O=C(c1cccc2ccccc12)n1c(C2CCCCC2)nc2ccccc21 | > 50%
18 | COc1ccc(Cn2c(-c3ccc(OC)cc3)nc3ccccc32)cc1 | > 50%

Target: T1, Cannabinoid receptor 2
Assay: Displacement of [3H]CP-55940 from human recombinant CB2 receptor expressed in HEK293 cell membranes incubated for 1.5 hrs
Conditions: not given
Summary of the method: as §1

Row | Structure (SMILES) | IC50 | Ki
19 | O=C(c1cccc2ccccc12)n1c(C2CCCC2)nc2ccccc21 | 2.9 µM | 0.7 µM
20 | CCc1sc2ccccc2c1C(=O)c1ccc(OC)cc1 | 6.6 µM | 1.6 µM
21 | COc1ccc(C(=O)c2c(CC(C)C)sc3ccccc23)cc1 | 0.7 µM | 0.1 µM
22 | CCCc1nc2ccccc2n1C(=O)c1ccc(OC)cc1 | 7.6 µM | 1.9 µM
23 | O=C(c1cccc2ccccc12)n1c(C2CCCCC2)nc2ccccc21 | 1.7 µM | 0.4 µM
24 | COc1ccc(Cn2c(-c3ccc(OC)cc3)nc3ccccc32)cc1 | 2.7 µM | 0.7 µM

Organism: Homo sapiens
Assay: Selectivity index, ratio of Ki for displacement of [3H]CP-55940 from human recombinant CB1 receptor to Ki for displacement of [3H]CP-55940 from human recombinant CB2 receptor
Conditions: not given
Summary of the method: as §1

Row | Structure (SMILES) | Ratio Ki
25 | O=C(c1cccc2ccccc12)n1c(C2CCCC2)nc2ccccc21 | > 14
26 | CCc1sc2ccccc2c1C(=O)c1ccc(OC)cc1 | > 6.2
27 | COc1ccc(C(=O)c2c(CC(C)C)sc3ccccc23)cc1 | 46
28 | CCCc1nc2ccccc2n1C(=O)c1ccc(OC)cc1 | > 5.26
29 | O=C(c1cccc2ccccc12)n1c(C2CCCCC2)nc2ccccc21 | 7.25
30 | COc1ccc(Cn2c(-c3ccc(OC)cc3)nc3ccccc32)cc1 | > 14

System: not listed separately
Assay: Cytotoxicity against human HeLa cells assessed as reduction in cell viability measured after 72 hrs by MTT assay
Type: functional, cell-based
Conditions: not given
Summary of the method: (§3)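 Cells kept in RPMI 1640 with 5% FBS, penicillin/streptomycin, 37 °C, 5% CO2. Seeded at 10,000 cells/well, then exposed to compounds at 0.001–10 μM in 5% FBS-RPMI for 72 h at 37 °C. MTT added for 4 h, formazan dissolved overnight in 10% SDS/0.1 mM HCl, absorbance read at 570 nm. […] Etoposide as positive control.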

Row | Structure (SMILES) | IC50
31 | O=C(c1cccc2ccccc12)n1c(C2CCCC2)nc2ccccc21 | > 10 µM
32 | CCc1sc2ccccc2c1C(=O)c1ccc(OC)cc1 | > 10 µM
33 | COc1ccc(C(=O)c2c(CC(C)C)sc3ccccc23)cc1 | > 10 µM
34 | CCCc1nc2ccccc2n1C(=O)c1ccc(OC)cc1 | > 10 µM
35 | O=C(c1cccc2ccccc12)n1c(C2CCCCC2)nc2ccccc21 | > 10 µM
36 | COc1ccc(Cn2c(-c3ccc(OC)cc3)nc3ccccc32)cc1 | 3.06 µM

System: not listed separately
Assay: Cytotoxicity against resistant human HCT116 cells assessed as reduction in cell viability measured after 72 hrs by MTT assay
Type: functional, cell-based
Conditions: HCT-116, 72 h
Summary of the method: as §3

Row | Structure (SMILES) | IC50
37 | O=C(c1cccc2ccccc12)n1c(C2CCCC2)nc2ccccc21 | > 10 µM
38 | CCc1sc2ccccc2c1C(=O)c1ccc(OC)cc1 | > 10 µM
39 | COc1ccc(C(=O)c2c(CC(C)C)sc3ccccc23)cc1 | > 10 µM
40 | CCCc1nc2ccccc2n1C(=O)c1ccc(OC)cc1 | 0.12 µM
41 | O=C(c1cccc2ccccc12)n1c(C2CCCCC2)nc2ccccc21 | 3.02 µM
42 | COc1ccc(Cn2c(-c3ccc(OC)cc3)nc3ccccc32)cc1 | 1.75 µM

System: not listed separately
Assay: Cytotoxicity against African green monkey Vero cells assessed as reduction in cell viability measured after 72 hrs by MTT assay
Type: toxicity, cell-based
Conditions: Chlorocebus sabaeus (African green monkey)
Summary of the method: as §3

Row | Structure (SMILES) | IC50 at 72 h
43 | O=C(c1cccc2ccccc12)n1c(C2CCCC2)nc2ccccc21 | > 10 µM
44 | CCc1sc2ccccc2c1C(=O)c1ccc(OC)cc1 | > 10 µM
45 | COc1ccc(C(=O)c2c(CC(C)C)sc3ccccc23)cc1 | > 10 µM
46 | CCCc1nc2ccccc2n1C(=O)c1ccc(OC)cc1 | 0.3 µM
47 | O=C(c1cccc2ccccc12)n1c(C2CCCCC2)nc2ccccc21 | > 10 µM
48 | COc1ccc(Cn2c(-c3ccc(OC)cc3)nc3ccccc32)cc1 | > 10 µM

System: not listed separately
Assay: Cytotoxicity against human HL60 cells assessed as reduction in cell viability measured after 72 hrs by MTT assay
Type: functional, cell-based
Conditions: HL-60, 72 h
Summary of the method: as §3

Row | Structure (SMILES) | IC50
49 | O=C(c1cccc2ccccc12)n1c(C2CCCC2)nc2ccccc21 | 0.106 µM
50 | CCc1sc2ccccc2c1C(=O)c1ccc(OC)cc1 | 0.046 µM
51 | COc1ccc(C(=O)c2c(CC(C)C)sc3ccccc23)cc1 | 0.066 µM
52 | CCCc1nc2ccccc2n1C(=O)c1ccc(OC)cc1 | 0.102 µM
53 | O=C(c1cccc2ccccc12)n1c(C2CCCCC2)nc2ccccc21 | 0.22 µM
54 | COc1ccc(Cn2c(-c3ccc(OC)cc3)nc3ccccc32)cc1 | 0.057 µM

System: not listed separately
Assay: Cytotoxicity against human H1975-1 cells assessed as reduction in cell viability measured after 72 hrs by MTT assay
Type: functional, cell-based
Conditions: not given
Summary of the method: as §3

Row | Structure (SMILES) | IC50
55 | O=C(c1cccc2ccccc12)n1c(C2CCCC2)nc2ccccc21 | > 10 µM
56 | CCc1sc2ccccc2c1C(=O)c1ccc(OC)cc1 | > 10 µM
57 | COc1ccc(C(=O)c2c(CC(C)C)sc3ccccc23)cc1 | > 10 µM
58 | CCCc1nc2ccccc2n1C(=O)c1ccc(OC)cc1 | > 10 µM
59 | O=C(c1cccc2ccccc12)n1c(C2CCCCC2)nc2ccccc21 | > 10 µM
60 | COc1ccc(Cn2c(-c3ccc(OC)cc3)nc3ccccc32)cc1 | > 10 µM
